# Screens: PubChem BioAssay, The Scripps Research Institute Molecular Screening Center
# The list is not random: actives were taken first. Their share in the collection is about 1.8%.
# NOD2-RIPK2 inh = NOD2-RIPK2 binding disruptors in cells, primary screen, fluorescence, CHO cells, BLA complementation; Receptor-interacting serine/threonine-protein kinase 2 (Homo sapiens), O43353; inhibition, % at 4.98 µM; 360,000 compounds, 0.38% hits; AID 624267, 2012; CCF4 ratio; in the data active = inhibition above about 21%
# MC4R ag barr = MC4R agonists recruiting beta-arrestin, primary screen, cell-based, luminescence, agonist arm of biased-ligand search | activation, % at 8.9 µM | AID 540308, 2011 | 360,000 compounds, 0.98% hits | Melanocortin receptor 4 (Homo sapiens), P32245 | U2OS MC4R beta-arrestin complementation; percent of melanotan II response, DMSO zero;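 active = activation above a per-plate cutoff, the mean activation of sample wells on that plate plus 3 SD, cut at about 8% in these data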
# Target sequence (P32245 whole entry, looked up): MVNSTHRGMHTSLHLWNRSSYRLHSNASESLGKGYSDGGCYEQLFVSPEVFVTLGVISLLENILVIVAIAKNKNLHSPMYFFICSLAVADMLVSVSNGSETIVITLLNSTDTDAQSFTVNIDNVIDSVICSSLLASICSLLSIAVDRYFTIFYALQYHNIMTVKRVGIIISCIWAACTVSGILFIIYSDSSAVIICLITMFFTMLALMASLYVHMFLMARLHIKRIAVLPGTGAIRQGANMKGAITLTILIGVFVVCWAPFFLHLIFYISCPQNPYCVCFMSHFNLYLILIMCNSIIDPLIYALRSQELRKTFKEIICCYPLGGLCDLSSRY
# MC4R antagonist = MC4R antagonists of cAMP signaling, primary screen, cell-based, TR-FRET, antagonist arm of biased-ligand search | MC4R-expressing cells, MTII-stimulated cAMP, LANCE TR-FRET | inhibition, % at 6.5 µM | 360,000 compounds, 0.48% hits | AID 540295, 2011;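 active = inhibition above its plate's cutoff, the mean of tested wells on that plate plus 3 SD, cut at about 29% in these data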
#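 System: U2OS cells stably expressing human melanocortin 4 receptor (MC4R). Reagent: Melanotan II challenge after compound preincubation. Doses: 6.5 µM. Times: 30-min compound, 1-h challenge, 1-h detection, room temperature. Measured by: TR-FRET with Eu-cAMP and labeled anti-cAMP, 671 nm. Replicates: singlicate.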
# TLR9-MyD88 inh = inhibitors of TLR9-MyD88 association in cells, primary screen, cell-based, CHO, BLA complementation, fluorescence; CCF4 FRET ratio; Toll-like receptor 9 (Homo sapiens) + Myeloid differentiation primary response protein …; 340,000 compounds, 0.21% hits; inhibition, % at 4.98 µM;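 active = inhibition above the mean over all tested compounds plus 3 SD, cut at about 21% in these data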
# TLR4 MyD88 comp = inhibitors of TLR4-MyD88 association in cells, primary screen, cell-based, HeLa CL3-4, BLA complementation, FRET ratio; HeLa CL3-4 TLR4/MyD88 BLA complementation; inhibition, % at 8.4 µM; Toll-like receptor 4 (Homo sapiens) + Myeloid differentiation primary response protein …; 200,000 compounds, 0.18% hits; AID 861, 2007; in the data active = inhibition above about 25%
# Hits are given with their value; – = inactive; · = no result given.
SMILES,NOD2-RIPK2 inh,MC4R ag barr,MC4R antagonist,TLR9-MyD88 inh,TLR4 MyD88 comp
O=C1/C(=C/c2ccc([N+](=O)[O-])cc2)Oc2cc(O)ccc21,–,–,–,–,·
CC(=O)Nc1cc(-c2ccc(CO)cc2)cn2c(-c3ccc(F)c(Cl)c3)cnc12,–,9.1,–,·,·
N/C(=N\OCc1ccc([N+](=O)[O-])cc1)c1ccncc1,–,–,–,–,–
O=C(COc1ccc(/C=N/NC(=O)c2cc3ccccc3o2)cc1Br)Nc1ccccc1,–,53,–,–,–
O=C(NCC1CCCO1)c1ccc[nH]1 (centres undefined),–,–,–,–,·
O=C(/C=C/[C@H]1O[C@@H](n2ccc(=O)[nH]c2=O)[C@H](O)[C@@H]1O)N1CCN(CCc2ccccc2)CC1,–,·,·,·,·
CCN(c1ccccc1)S(=O)(=O)c1ccc2c(c1)N(C(C)=O)CCO2,–,–,–,–,·
Cn1c(SCC(=O)c2ccc3c(c2)NC(=O)CO3)nc2ccccc21,–,14,–,–,–
CCCNC(=O)C(Cc1ccc(Cl)cc1)NC(=O)c1ccc(C#N)cc1 (centres undefined),–,–,–,–,·
CN(C(=O)COC(=O)c1ccccc1NCCO)C1CCS(=O)(=O)C1 (centres undefined),–,–,–,–,·
Cc1ccc(-c2csc(NC(=O)/C=C/c3ccco3)c2C(=O)O)cc1,–,–,–,–,–
C=Cn1cc[n+](CC(=O)c2ccc(-c3ccccc3)cc2)c1,–,–,–,–,·
COc1cccc(N=c2oc3ccc(OC)cc3cc2-c2nc3ccccc3[nH]2)c1,–,8.5,–,–,–
COc1ccc2cc3cc(C(=O)Nc4cc(OC)c(OC)c(OC)c4)oc3nc2c1,–,–,–,–,–
CC(OC(=O)c1cc(Br)ccc1O)C(=O)NC1(C#N)CCCCC1 (centres undefined),–,–,–,–,·
S=c1[nH]nc(-c2cccs2)n1/N=C/c1cn(-c2ccccc2)nc1-c1ccccc1,–,9.4,–,–,·
CCOC(=O)c1cc(NC(=O)c2cc(C)on2)cc(C(=O)OCC)c1,–,31,–,–,–
CCC(Oc1cc(Cl)ccc1Cl)C(=O)NNC(=O)CCC(=O)O (centres undefined),–,–,–,–,–
O=C(Nc1ccc(Cl)c(Cl)c1)c1ccc2c(c1)OCO2,–,9.3,–,–,·
CC(C)(C)c1ccc(OCCC(=O)Nc2ccc(N3CCOCC3)cc2N2CCOCC2)cc1,–,8.6,–,–,·
c1ccc(CNc2nc(NCc3ccccc3)c3ccccc3n2)cc1,–,8.6,–,–,·
Cc1nnc2sc(-c3cccc(NC(=O)c4ccc(-c5cccc(Cl)c5)o4)c3)nn12,·,·,·,·,–
N=c1sccn1CC(=O)Nc1cccc(S(=O)(=O)N2CCCCCC2)c1,–,–,–,–,–
O=C(NCc1cccc(CNC(=O)C(=O)NCc2ccco2)c1)C(=O)NCc1ccco1,–,9.6,–,–,–
O=C(CCCc1c[nH]c2ccccc12)NCC1COc2ccccc2O1 (centres undefined),–,–,–,–,–
SMILES,NOD2-RIPK2 inh,MC4R ag barr,MC4R antagonist,TLR9-MyD88 inh,TLR4 MyD88 comp
N/C(Cc1ccc(Cl)cc1Cl)=N\OC(=O)c1ccc(Br)o1,–,8.3,–,–,·
CCCCCC(=O)Nc1cc(S(=O)(=O)N2CCOCC2)ccc1N1CCN(C)CC1,–,–,–,–,·
CC(C)Cc1ccc(C(C)/C=C2/CCC(CN3CCCCC3)C2=O)cc1 (centres undefined),–,–,–,–,·
Cc1c(Cl)cccc1NC(=O)COC(=O)CCc1nc2ccccc2n1-c1ccccc1,–,8.3,–,–,–
COc1ccccc1[C@H]1C(c2cccc(Cl)c2)=NN(c2ccccc2)[C@@H]1CO,37,–,–,–,·
CCN(CC)C(=O)Oc1ccc(Br)cc1C(=O)Nc1ccc(F)cc1F,–,–,–,–,·
CCOC(=O)NNC(=O)NCCCCCCNC(=O)NNC(=O)OCC,–,–,–,–,·
CCn1c(SCC(=O)c2ccc3c(c2)Cc2ccccc2-3)nnc1-c1ccc(N)cc1,–,11,–,–,–
COC(=O)C1CCN(C(=O)COC(=O)CSc2ccc(C(N)=O)cc2[N+](=O)[O-])CC1,–,–,–,–,·
COC(=O)c1cc(-c2ccc3c(c2)OCO3)nc2ccccc12,–,–,–,–,–
OC(CNCC1CCCO1)Cn1c2ccc(Cl)cc2c2cc(Cl)ccc21 (centres undefined),–,8.9,–,–,–
CCC(C)[C@@H](NC(=O)OC(C)(C)C)c1nnc(S(=O)(=O)Cc2cccc(C)c2)o1 (some centres undefined),24,–,–,–,–
C/C=C/CSc1nc2c(c(=O)[nH]c(=O)n2C)n1Cc1ccc(C)cc1,–,8.9,–,–,–
Cc1cccc(OCCNC(=S)NC(=O)c2cncc(Br)c2)c1,–,9.3,–,–,·
O=C(c1ccccc1)N1N=C(c2cccs2)CC1c1ccccc1O (centres undefined),–,8.4,–,–,·
CC(=O)OC1C=CCC2C(=O)c3cccc(O)c3C(O)C12 (centres undefined),–,–,–,–,·
CCCS(=O)(=O)NC(=O)C1(C)CCCN(C(=O)c2ccc(SC(F)(F)F)cc2)C1 (centres undefined),–,–,–,·,·
CCCCOC(=O)c1ccc(S(N)(=O)=O)o1,–,–,–,–,–
CCCCCCCCCCOC(=O)Cn1c(COc2ccc(Cl)cc2)[n+](C)c2ccccc21,–,17,–,–,·
O=C(O)c1cc(-c2ccc(Cl)c(Cl)c2)n(-c2ccc(F)cc2)n1,–,–,–,–,·
O=C(CCNc1ccc(Cc2ccncc2)cc1)c1ccc([N+](=O)[O-])cc1,–,–,–,–,–
Cc1ccc(O)c(C(=O)CC(=O)c2ccc(C(C)(C)C)cc2)c1,–,12,–,–,·
CCOc1ccccc1NC(=O)/C(C#N)=C/c1c(C)nn(-c2ccc(F)cc2)c1Cl,–,–,–,–,–
COc1ccc(Cc2c(-c3cccc(Br)c3)nc3c(C)cc(Br)cn23)c(C)c1,–,·,·,·,·
NC(CCc1ccccc1)c1csc(NC(=O)Nc2cccc(Cl)c2)n1 (centres undefined),–,–,–,·,·
SMILES,NOD2-RIPK2 inh,MC4R ag barr,MC4R antagonist,TLR9-MyD88 inh,TLR4 MyD88 comp
Nc1ccc(C(=O)Nc2cccc(N)c2)cc1,–,–,–,–,·
Cc1oc(-c2ccccc2F)nc1CS(=O)CC(=O)NCc1ccc(F)cc1 (centres undefined),–,–,–,–,·
Cc1cccn2cc(-c3ccc(NC(=O)Cc4ccccc4)cc3)nc12,–,9.3,–,–,–
Clc1cc(Br)ccc1OCCCNCc1ccccc1,–,8.8,–,–,–
O=C1/C(=C/Nc2cccc([N+](=O)[O-])c2)CCc2ccccc21,–,9.2,–,–,–
CC(C)(C)c1ccc(CC(=O)N2CCC2(C)C(=O)NS(=O)(=O)c2cccc(F)c2)cc1 (centres undefined),–,–,–,·,·
CCCCn1c(N)c(N(CCOC)C(=O)COC(=O)C(C)Oc2ccc(Cl)cc2)c(=O)[nH]c1=O (centres undefined),–,–,–,–,·
Cc1ccc(-c2noc(CCC(=O)Nc3cc(C)ccn3)n2)cc1,–,9.2,–,–,–
